The text below walks through data of ChEMBL document CHEMBL2163187, “Neomaclafungins A-I: oligomycin-class macrolides from a marine-derived actinomycete” (2012).

This assay has as its system Trichophyton mentagrophytes. In words: Antifungal activity against Trichophyton mentagrophytes ATCC 9533. The assay is classed as functional. The essentials: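 Microbial assay against Trichophyton mentagrophytes ATCC 9533. Compounds were tested at concentrations from 10 μg/mL to 10 ng/mL.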

In brackets after ≈: the same amount, converted by molar mass.

`CC[C@@H]1/C=C/C=C/C[C@H](C)[C@H](O)[C@](C)(O)C(=O)[C@H](C)[C@@H](O)[C@H](C)C(=O)[C@H](C)[C@@H](O)[C@H](C)/C=C/C(=O)O[C@H]2[C@@H](C)[C@@H](CC1)O[C@@]1(CC[C@@H](C)[C@@H](C[C@H](C)O)O1)[C@@H]2C` [OLIGOMYCIN A]: 10 µg/mL (≈ 12.6 µM) was the least that counted as inhibitory (MIC).
Regarding `CC[C@@H](O)C[C@@H]1O[C@@]2(CC[C@@H]1C)C[C@@H]1OC(=O)/C=C/[C@H](C)[C@@H](O)[C@@H](C)[C@H](O)C[C@H](OC)C[C@H](O)[C@H](C)[C@H](O)CC/C=C/C=C/[C@H](CC)CC[C@H](O2)[C@H]1CCC(C)O` (stereo not given in full), the MIC stood at 1 µg/mL (≈ 1.24 µM).
In the case of `CC[C@H]1/C=C/C=C/CC[C@@H](O)[C@@H](C)[C@@H](O)C[C@@H](OC)C[C@@H](O)[C@H](C)[C@H](O)[C@@H](C)/C=C/C(=O)O[C@H]2C[C@@]3(CC[C@H](C)[C@H](C[C@@H](C)O)O3)O[C@@H](CC1)[C@H]2CCCO` [NEOMACLAFUNGIN A] it was 3 µg/mL (≈ 3.84 µM); in that of `CCCCC[C@H]1[C@@H]2C[C@@]3(CC[C@H](C)[C@H](C[C@@H](C)O)O3)O[C@H]1CC[C@@H](CC)/C=C/C=C/CC[C@@H](O)[C@@H](C)[C@@H](O)C[C@@H](OC)C[C@@H](O)[C@H](C)[C@H](O)[C@@H](C)/C=C/C(=O)O2`, 3 µg/mL (≈ 3.78 µM); in that of `CC[C@H]1/C=C/C=C/CC[C@@H](O)[C@@H](C)[C@@H](O)C[C@@H](OC)C[C@@H](O)[C@H](C)[C@H](O)[C@@H](C)/C=C/C(=O)O[C@H]2C[C@@]3(CC[C@H](C)[C@H](C[C@@H](C)O)O3)O[C@@H](CC1)[C@H]2CC`, 1 µg/mL (≈ 1.33 µM).
The compound `CC[C@H]1/C=C/C=C/CC[C@@H](O)[C@@H](C)[C@@H](O)C[C@@H](OC)C[C@@H](O)[C@H](C)[C@H](O)[C@@H](C)/C=C/C(=O)O[C@H]2C[C@@]3(CC[C@H](C)[C@H](C[C@@H](C)O)O3)O[C@@H](CC1)[C@H]2CCC(C)O` (stereo not given in full) registered an MIC of 3 µg/mL (≈ 3.77 µM).
In turn, `CC[C@@H](O)C[C@@H]1O[C@@]2(CC[C@@H]1C)C[C@@H]1OC(=O)/C=C/[C@H](C)[C@@H](O)[C@@H](C)[C@H](O)C[C@H](OC)C[C@H](O)[C@H](C)[C@H](O)CC/C=C/C=C/[C@H](CC)CC[C@H](O2)[C@H]1CCCO` gave an MIC of 1 µg/mL (≈ 1.26 µM).
For the compound `CCCC[C@H]1[C@@H]2C[C@@]3(CC[C@H](C)[C@H](C[C@@H](C)O)O3)O[C@H]1CC[C@@H](CC)/C=C/C=C/CC[C@@H](O)[C@@H](C)[C@@H](O)C[C@@H](OC)C[C@@H](O)[C@H](C)[C@H](O)[C@@H](C)/C=C/C(=O)O2`, it took 3 µg/mL (≈ 3.85 µM) to inhibit growth (MIC).
Then `CCC[C@H]1[C@@H]2C[C@@]3(CC[C@H](C)[C@H](C[C@@H](C)O)O3)O[C@H]1CC[C@@H](CC)/C=C/C=C/CC[C@@H](O)[C@@H](C)[C@@H](O)C[C@@H](OC)C[C@@H](O)[C@H](C)[C@H](O)[C@@H](C)/C=C/C(=O)O2`, with 3 µg/mL (≈ 3.92 µM); and `CCC[C@H]1[C@@H]2C[C@@]3(CC[C@H](C)[C@H](C[C@H](O)CC)O3)O[C@H]1CC[C@@H](CC)/C=C/C=C/CC[C@@H](O)[C@@H](C)[C@@H](O)C[C@@H](OC)C[C@@H](O)[C@H](C)[C@H](O)[C@@H](C)/C=C/C(=O)O2`, with 3 µg/mL (≈ 3.85 µM).
